Reference: ChEMBL document CHEMBL3585292, “Anti-dormant mycobacterial activity and target analysis of nybomycin produced by a marine-derived Streptomyces sp” (2015)
Converted amounts (≈) assume the structure as drawn.

What was measured:
[1] = tested on: Mycobacterium tuberculosis; assay: Antibacterial activity against Mycobacterium bovis BCG under hypoxic condition after 14 days by MTT assay; assay type: functional; settings: variant bovis BCG, 336 h
Procedure, shortened: (§1)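 MTT microdilution. Mid-log bacilli in 7H9 with 10% OADC, 0.5% glycerol, 0.05% Tween 80, seeded at 1 × 10⁴ CFU/0.1 mL (M. smegmatis) or 1 × 10⁵ CFU/0.1 mL (BCG, M. tuberculosis), then serially diluted sample added. Aerobic incubation at 37 °C; hypoxic incubation at 37 °C under N2 with 0.2% O2. MTT (0.5 mg/mL, 50 µL) added for 12 h more, OD560 read to give MIC.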

[2] = tested on: Mycobacterium tuberculosis; assay: Antibacterial activity against Mycobacterium bovis BCG under aerobic condition after 7 days by MTT assay; assay type: functional; settings: variant bovis BCG, 168 h; procedure, shortened: as §1

Structure (SMILES) | MIC [1] [µg/mL] | MIC [2] [µg/mL]
Cc1cc(=O)n2c3c(c4c(cc13)c(CO)cc(=O)n4C)OC2 | 1 (≈ 3.35 µM) | 1 (≈ 3.35 µM)
Cc1cc(=O)n2c3c(c4c(cc13)c(COC(=O)CCCc1cn(CCOCCOCCOCCOCCOCCOCCOCCOCCOCCOCCNC(=O)CCCC[C@@H]3SC[C@@H]5NC(=O)N[C@@H]53)nn1)cc(=O)n4C)OC2 | 6.25 (≈ 5.46 µM) | 12.5 (≈ 10.9 µM)
COC(=O)CCCc1cn(CCOCCOCCOCCOCCOCCOCCOCCOCCOCCOCCNC(=O)CCCC[C@@H]2SC[C@@H]3NC(=O)N[C@@H]32)nn1 | > 200 | > 200
NNC(=O)c1ccncc1 [ISONIAZID] | > 100 | 0.05 (≈ 0.365 µM)
